Reference: ChEMBL document CHEMBL3352166, “Structure-guided design and development of novel benzimidazole class of compounds targeting DNA gyraseB enzyme of Staphylococcus aureus” (Bioorg Med Chem, 2014)
Converted amounts (≈) assume the structure as drawn.

What was measured:
[1] = target: DNA gyrase subunit B (Staphylococcus aureus, UniProt P0A0K8); assay: Inhibition of Staphylococcus aureus DNA gyrase B ATPase activity
[2] = target: DNA gyrase (Staphylococcus aureus, UniProt P0A0K8+P20831); assay: Inhibition of Staphylococcus aureus DNA gyrase-mediated supercoiling of relaxed DNA using pBR 322 as substrate by agarose gel electrophoresis analysis; type: protein-complex assay
[3] = test system: Staphylococcus aureus; assay: Antimicrobial activity against Staphylococcus aureus MTCC 3160 after 16 to 24 hrs by agar dilution method; type: functional
Outline: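 MIC by agar dilution per CLSI on Mueller-Hinton agar. Overnight colonies were suspended to about 10^6 cfu/mL, and 1 mL was added to 19 mL medium. Compounds were made up in 0.9% saline and tested over about 10 doubling dilutions, 100 µM to 0.1 µM. Plates ran 16-20 h at 35 °C in ambient air. MIC was the lowest concentration preventing visible growth.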

[4] = test system: Staphylococcus aureus; assay: Inhibition of biofilm formation in methicillin-resistant Staphylococcus aureus MTCC 96 after 24 hr incubation by tissue culture plate method; conditions: MTCC 96, 24 h
[5] = Cytotoxicity against human HEK293 cells assessed as reduction in cell viability at 100 uM after 72 hrs by MTT assay; type: cell-based; conditions: read-out: INH
Outline: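 HEK-293 cells were seeded at 5000 per well and left 24 h, then washed. They were exposed to 100 µM in RPMI + 5% FBS + 1% penicillin/streptomycin, with final DMSO ≤0.5%, for 72 h at 37 °C in 5% CO2. DMSO-treated cultures served as controls. Viability was read by MTT at 570 nm, in triplicate, as percentage inhibition.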

[6] = test system: Staphylococcus aureus; assay: Antimicrobial activity against methicillin-resistant Staphylococcus aureus MTCC 96 after 16 to 24 hrs by agar dilution method; type: functional
Outline: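 Agar dilution per CLSI guidelines on Mueller-Hinton agar. Overnight colonies suspended to about 10^6 cfu/mL, and 1 mL added to 19 mL medium. Stocks in 0.9% saline, tested over about 10 doubling dilutions from 100 µM to 0.1 µM. Plates incubated at 35 °C in ambient air for 16-20 h. MIC taken as the lowest concentration preventing visible growth.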

Sequence of DNA gyrase subunit B (P0A0K8 whole entry): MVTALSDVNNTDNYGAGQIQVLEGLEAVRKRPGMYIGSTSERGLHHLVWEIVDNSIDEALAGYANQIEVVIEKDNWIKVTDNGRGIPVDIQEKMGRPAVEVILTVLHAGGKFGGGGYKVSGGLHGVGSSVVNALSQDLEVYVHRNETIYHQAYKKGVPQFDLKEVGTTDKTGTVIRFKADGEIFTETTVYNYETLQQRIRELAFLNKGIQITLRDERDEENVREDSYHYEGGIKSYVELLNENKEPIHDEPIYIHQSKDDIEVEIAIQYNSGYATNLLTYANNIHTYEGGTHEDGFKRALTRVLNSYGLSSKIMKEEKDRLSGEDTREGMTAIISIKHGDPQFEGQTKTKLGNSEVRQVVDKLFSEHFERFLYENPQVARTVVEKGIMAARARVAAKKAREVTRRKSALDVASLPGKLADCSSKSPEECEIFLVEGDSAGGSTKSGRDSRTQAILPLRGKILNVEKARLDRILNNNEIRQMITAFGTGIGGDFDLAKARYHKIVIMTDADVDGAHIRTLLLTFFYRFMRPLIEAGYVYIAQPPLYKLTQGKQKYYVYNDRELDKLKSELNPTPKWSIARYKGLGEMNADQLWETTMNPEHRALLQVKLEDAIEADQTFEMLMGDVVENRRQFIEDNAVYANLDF
Sequence of DNA gyrase (P0A0K8 whole entry): as above
Sequence of DNA gyrase (P20831 whole entry): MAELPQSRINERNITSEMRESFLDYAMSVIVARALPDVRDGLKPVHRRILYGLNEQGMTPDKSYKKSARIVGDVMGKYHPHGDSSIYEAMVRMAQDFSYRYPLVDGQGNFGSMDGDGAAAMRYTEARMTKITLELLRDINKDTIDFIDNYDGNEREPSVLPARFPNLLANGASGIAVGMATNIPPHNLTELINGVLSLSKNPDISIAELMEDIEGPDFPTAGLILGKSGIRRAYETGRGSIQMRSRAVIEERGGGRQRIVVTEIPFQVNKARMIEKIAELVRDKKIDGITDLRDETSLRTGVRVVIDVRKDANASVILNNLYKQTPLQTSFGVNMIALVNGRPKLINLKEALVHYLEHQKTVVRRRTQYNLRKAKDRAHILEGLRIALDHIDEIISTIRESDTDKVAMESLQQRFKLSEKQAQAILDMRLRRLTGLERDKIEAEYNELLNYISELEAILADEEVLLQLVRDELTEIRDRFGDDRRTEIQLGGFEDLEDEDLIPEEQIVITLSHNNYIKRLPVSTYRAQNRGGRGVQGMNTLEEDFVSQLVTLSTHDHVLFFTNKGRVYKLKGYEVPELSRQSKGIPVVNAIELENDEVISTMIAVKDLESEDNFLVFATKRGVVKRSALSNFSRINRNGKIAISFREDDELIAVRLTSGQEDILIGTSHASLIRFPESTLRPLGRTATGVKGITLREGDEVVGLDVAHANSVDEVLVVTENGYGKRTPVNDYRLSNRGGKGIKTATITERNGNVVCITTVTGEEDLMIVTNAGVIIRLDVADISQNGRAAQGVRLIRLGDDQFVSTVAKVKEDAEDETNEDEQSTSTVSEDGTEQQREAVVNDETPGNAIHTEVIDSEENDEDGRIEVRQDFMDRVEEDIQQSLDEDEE

Compound | IC50 [1] | IC50 [2] | MIC [3] | IC50 [4] | cytotoxicity at 72 h, 100 µM [5] | MIC [6]
Cc1sc2nc(SCC(=O)Nc3cccc(C(=O)O)c3)nc(O)c2c1C | 17.3 µM | 8.22 µM | – | – | – | –
Cc1sc2nc(SCC(=O)Nc3ccc(Cl)c(C(=O)O)c3)nc(O)c2c1C | 77.3 µM | > 50 µM | – | – | – | –
O=c1nc(/C=C/c2ccc(/C=C/c3cc(C(F)(F)F)[nH]c(=O)n3)cc2)cc(C(F)(F)F)[nH]1 | 42.2 µM | 24.9 µM | – | – | – | –
CNc1cc(CCNC(=O)c2ccc3oc(O)nc3c2)nc(-c2ccncc2)n1 | 92.1 µM | > 50 µM | – | – | – | –
CC(=O)Nc1ccc(OCC[n+]2ccc(CCS(=O)(=O)[O-])cc2)cc1 | 77.1 µM | 45.1 µM | – | – | – | –
Cc1cc2ncn(CC(O)COc3cccc(C(=O)O)c3)c2cc1C (stereo unspecified) | 12.9 µM | 3.13 µM | – | – | – | –
O=C(O)CCCC(=O)Nc1ccc(-c2nc3ccccc3[nH]2)cc1 | 12.6 µM | 2.9 µM | – | – | – | –
O=C(O)CCC(=O)Nc1ccc(NC(=O)c2ccco2)cc1 | 12.9 µM | 3.13 µM | – | – | – | –
CC(Cc1c[nH]c2ccccc12)NC(=O)CSS(=O)(=O)O (stereo unspecified) | 89.9 µM | > 50 µM | – | – | – | –
CCc1cc(=O)nc(SCC(=O)Nc2cccc(C(=O)O)c2)[nH]1 | 65 µM | > 50 µM | – | – | – | –
CCOc1cc(/C=C(\C#N)c2nc3ccc(C)cc3[nH]2)ccc1OCC(=O)O | 82.1 µM | > 50 µM | – | – | – | –
O=C(O)CC(=O)Nc1ccc(-c2nc3ccccc3[nH]2)cc1 | 6.91 µM | 6.12 µM | 42.3 µM (≈ 12.5 µg/mL) | 47.8 µM | 7.2% | 21.2 µM (≈ 6.25 µg/mL)
O=C(O)CCC(=O)Nc1ccc(-c2nc3ccccc3[nH]2)cc1 | 7.32 µM | 6.12 µM | 20.2 µM (≈ 6.25 µg/mL) | 88.3 µM | 2.9% | 40.4 µM (≈ 12.5 µg/mL)
COC(=O)CCCC(=O)Nc1ccc(-c2nc3ccccc3[nH]2)cc1 | 36.3 µM | 25 µM | 148 µM (≈ 50 µg/mL) | > 100 µM | 9.7% | 148 µM (≈ 50 µg/mL)
O=C(O)CCCCC(=O)Nc1ccc(-c2nc3ccccc3[nH]2)cc1 | 5.7 µM | 6.12 µM | 37 µM (≈ 12.5 µg/mL) | 81.5 µM | 32.1% | 37 µM (≈ 12.5 µg/mL)
O=C(O)CC(=O)Nc1ccc(-c2nc3cc(F)ccc3[nH]2)cc1 | 13.4 µM | 16.3 µM | 79.8 µM (≈ 25 µg/mL) | > 100 µM | 18.1% | 79.8 µM (≈ 25 µg/mL)
O=C(O)CCC(=O)Nc1ccc(-c2nc3cc(F)ccc3[nH]2)cc1 | 17.6 µM | 12 µM | 38.2 µM (≈ 12.5 µg/mL) | 82.7 µM | 28.7% | 38.2 µM (≈ 12.5 µg/mL)
COC(=O)CCCC(=O)Nc1ccc(-c2nc3cc(F)ccc3[nH]2)cc1 | 18.6 µM | 10.7 µM | 70.3 µM (≈ 25 µg/mL) | 59.3 µM | 33.8% | 32.2 µM (≈ 11.4 µg/mL)
O=C(O)CCCCC(=O)Nc1ccc(-c2nc3cc(F)ccc3[nH]2)cc1 | 15.3 µM | 7.1 µM | 35.2 µM (≈ 12.5 µg/mL) | > 100 µM | 29% | 59.3 µM (≈ 21.1 µg/mL)
O=C(O)CC(=O)Nc1ccc(-c2nc3cc(Cl)ccc3[nH]2)cc1 | 26.3 µM | 18.2 µM | 75.8 µM (≈ 25 µg/mL) | > 100 µM | 25.6% | 75.8 µM (≈ 25 µg/mL)
O=C(O)CCC(=O)Nc1ccc(-c2nc3cc(Cl)ccc3[nH]2)cc1 | 11.2 µM | 9.8 µM | 36.4 µM (≈ 12.5 µg/mL) | 53.2 µM | 31.7% | 36.4 µM (≈ 12.5 µg/mL)
O=C(O)CCCC(=O)Nc1ccc(-c2nc3cc(Cl)ccc3[nH]2)cc1 | 9.85 µM | 9.13 µM | 34.9 µM (≈ 12.5 µg/mL) | > 100 µM | 45.5% | 69.8 µM (≈ 25 µg/mL)
COC(=O)CCCC(=O)Nc1ccc(-c2nc3cc(Cl)ccc3[nH]2)cc1 | 35.6 µM | 22.2 µM | 67.2 µM (≈ 25 µg/mL) | > 100 µM | 27.9% | 134 µM (≈ 50 µg/mL)

Compound | IC50 [1] | IC50 [2] | MIC [3] | IC50 [4] | cytotoxicity at 72 h, 100 µM [5] | MIC [6]
O=C(O)CCCCC(=O)Nc1ccc(-c2nc3cc(Cl)ccc3[nH]2)cc1 | 13.1 µM | 8.91 µM | 33.6 µM (≈ 12.5 µg/mL) | 39.2 µM | 39.7% | 33.6 µM (≈ 12.5 µg/mL)
O=C(O)CC(=O)Nc1ccc(-c2nc3cc([N+](=O)[O-])ccc3[nH]2)cc1 | 4.93 µM | 2.23 µM | 9.18 µM (≈ 3.12 µg/mL) | 18.4 µM | 26.9% | 18.3 µM (≈ 6.24 µg/mL)
O=C(O)CCC(=O)Nc1ccc(-c2nc3cc([N+](=O)[O-])ccc3[nH]2)cc1 | 17.5 µM | 8.32 µM | 17 µM (≈ 6.01 µg/mL) | 27.9 µM | 24.6% | 17 µM (≈ 6.01 µg/mL)
O=C(O)CCCC(=O)Nc1ccc(-c2nc3cc([N+](=O)[O-])ccc3[nH]2)cc1 | 6.83 µM | 6.12 µM | 33.9 µM (≈ 12.5 µg/mL) | 62.3 µM | 27.2% | 44.1 µM (≈ 16.3 µg/mL)
COC(=O)CCCC(=O)Nc1ccc(-c2nc3cc([N+](=O)[O-])ccc3[nH]2)cc1 | 9.83 µM | 5.3 µM | 32.7 µM (≈ 12.5 µg/mL) | 59.3 µM | 35.9% | 32.7 µM (≈ 12.5 µg/mL)
O=C(O)CCCCC(=O)Nc1ccc(-c2nc3cc([N+](=O)[O-])ccc3[nH]2)cc1 | 9.82 µM | 6.09 µM | 32.6 µM (≈ 12.5 µg/mL) | 44.2 µM | 31.7% | 32.6 µM (≈ 12.5 µg/mL)
COc1ccc2[nH]c(-c3ccc(NC(=O)CC(=O)O)cc3)nc2c1 | 11.1 µM | 18.4 µM | 38.4 µM (≈ 12.5 µg/mL) | > 100 µM | 27.4% | 76.8 µM (≈ 25 µg/mL)
COc1ccc2[nH]c(-c3ccc(NC(=O)CCC(=O)O)cc3)nc2c1 | 13.4 µM | 11.3 µM | 73.7 µM (≈ 25 µg/mL) | > 100 µM | 26.7% | 73.7 µM (≈ 25 µg/mL)
COc1ccc2[nH]c(-c3ccc(NC(=O)CCCC(=O)O)cc3)nc2c1 | 8.93 µM | 5.32 µM | 35.4 µM (≈ 12.5 µg/mL) | 52.2 µM | 22.4% | 35.4 µM (≈ 12.5 µg/mL)
COC(=O)CCCC(=O)Nc1ccc(-c2nc3cc(OC)ccc3[nH]2)cc1 | 21.3 µM | 12.5 µM | 68 µM (≈ 25 µg/mL) | 63.9 µM | 50.5% | 34 µM (≈ 12.5 µg/mL)
COc1ccc2[nH]c(-c3ccc(NC(=O)CCCCC(=O)O)cc3)nc2c1 | 22.9 µM | 12.5 µM | 68 µM (≈ 25 µg/mL) | 71.1 µM | 29.4% | 34.1 µM (≈ 12.5 µg/mL)
O=C(O)CC(=O)Nc1ccc(-c2nc3cccnc3[nH]2)cc1 | 21.8 µM | 8.9 µM | 42.2 µM (≈ 12.5 µg/mL) | 71.9 µM | 27.2% | 42.2 µM (≈ 12.5 µg/mL)
O=C(O)CCC(=O)Nc1ccc(-c2nc3cccnc3[nH]2)cc1 | 9.23 µM | 3.13 µM | 20.1 µM (≈ 6.25 µg/mL) | 29.4 µM | 31.1% | 10.1 µM (≈ 3.12 µg/mL)
O=C(O)CCCC(=O)Nc1ccc(-c2nc3cccnc3[nH]2)cc1 | 18.5 µM | 6.98 µM | 38.5 µM (≈ 12.5 µg/mL) | 88.1 µM | 33.8% | 38.5 µM (≈ 12.5 µg/mL)
COC(=O)CCCC(=O)Nc1ccc(-c2nc3cccnc3[nH]2)cc1 | 5.23 µM | 6.8 µM | 36.9 µM (≈ 12.5 µg/mL) | 79.3 µM | 57.5% | 36.9 µM (≈ 12.5 µg/mL)
O=C(O)CCCCC(=O)Nc1ccc(-c2nc3cccnc3[nH]2)cc1 | 2.9 µM | 2.1 µM | 4.61 µM (≈ 1.56 µg/mL) | 15.7 µM | 22.7% | 9.23 µM (≈ 3.12 µg/mL)
O=C(O)COCC(=O)Nc1ccc(-c2nc3ccccc3[nH]2)cc1 | 6.01 µM | 4.81 µM | 38.4 µM (≈ 12.5 µg/mL) | 68.8 µM | 40% | 46.9 µM (≈ 15.3 µg/mL)
O=C(O)CSCC(=O)Nc1ccc(-c2nc3ccccc3[nH]2)cc1 | 22.8 µM | 12.5 µM | 73.3 µM (≈ 25 µg/mL) | 82.1 µM | 13.1% | 37.6 µM (≈ 12.8 µg/mL)
O=C(O)COCC(=O)Nc1ccc(-c2nc3cc(F)ccc3[nH]2)cc1 | 6.12 µM | 2.9 µM | 9.1 µM (≈ 3.12 µg/mL) | 19.6 µM | 14.5% | 9.1 µM (≈ 3.12 µg/mL)
O=C(O)CSCC(=O)Nc1ccc(-c2nc3cc(F)ccc3[nH]2)cc1 | 6.93 µM | 4.8 µM | 34.8 µM (≈ 12.5 µg/mL) | 59.1 µM | 20.6% | 17.3 µM (≈ 6.22 µg/mL)
O=C(O)c1cn(C2CC2)c2cc(N3CCNCC3)c(F)cc2c1=O [CIPROFLOXACIN] | – | – | – | 16.9 µM | – | –
CO[C@@H]1[C@@H](OC(N)=O)[C@@H](O)[C@H](Oc2ccc3c(O)c(NC(=O)c4ccc(O)c(CC=C(C)C)c4)c(=O)oc3c2C)OC1(C)C [NOVOBIOCIN] | – | – | 0.25 µM (≈ 0.153 µg/mL) | – | – | –
